Results: ChEMBL document CHEMBL1139629 (Bioorg Med Chem Lett, 2005)

Legend:
[1] = target: Prostaglandin E2 receptor EP2 subtype (Homo sapiens, UniProt P43116); assay: Displacement of [3H]-PGE-2 from human Prostanoid EP2 receptor
[2] = target: T1, Prostaglandin D2 receptor (Homo sapiens, UniProt Q13258); assay: Displacement of [3H]PGD-2 from human Prostanoid DP receptor
T1 sequence (Q13258 whole entry): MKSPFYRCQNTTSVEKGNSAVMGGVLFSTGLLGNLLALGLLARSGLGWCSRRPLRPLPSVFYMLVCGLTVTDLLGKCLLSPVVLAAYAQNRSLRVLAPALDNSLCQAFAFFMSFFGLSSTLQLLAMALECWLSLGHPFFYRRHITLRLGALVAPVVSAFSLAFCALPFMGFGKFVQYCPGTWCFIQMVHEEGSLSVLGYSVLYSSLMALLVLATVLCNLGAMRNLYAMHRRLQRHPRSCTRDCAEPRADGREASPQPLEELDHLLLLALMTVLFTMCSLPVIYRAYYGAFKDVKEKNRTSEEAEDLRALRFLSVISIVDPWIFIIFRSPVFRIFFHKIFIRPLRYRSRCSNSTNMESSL

[3] = target: Prostaglandin F2-alpha receptor (Homo sapiens, UniProt P43088); assay: Displacement of [3H]PGF-2 from human Prostanoid FP receptor
[4] = target: T2, Prostaglandin E2 receptor EP1 subtype (Homo sapiens, UniProt P34995); assay: Displacement of [3H]PGE-2 from human Prostanoid EP1 receptor
T2 sequence (P34995 whole entry): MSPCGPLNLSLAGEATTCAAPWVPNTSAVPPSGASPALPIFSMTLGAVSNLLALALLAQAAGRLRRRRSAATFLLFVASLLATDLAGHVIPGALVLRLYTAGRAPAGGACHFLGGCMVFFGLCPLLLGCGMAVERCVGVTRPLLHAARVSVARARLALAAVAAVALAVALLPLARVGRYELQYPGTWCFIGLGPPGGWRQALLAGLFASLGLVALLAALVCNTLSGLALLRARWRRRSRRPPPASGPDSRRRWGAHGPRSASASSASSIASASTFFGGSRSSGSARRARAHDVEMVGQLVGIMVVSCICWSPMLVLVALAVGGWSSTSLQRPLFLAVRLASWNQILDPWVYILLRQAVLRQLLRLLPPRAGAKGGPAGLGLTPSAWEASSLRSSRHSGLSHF

[5] = target: T3, Prostaglandin E2 receptor EP3 subtype (Homo sapiens, UniProt P43115); assay: Displacement of [3H]PGE-2 from human Prostanoid EP3 receptor
T3 sequence (P43115 whole entry): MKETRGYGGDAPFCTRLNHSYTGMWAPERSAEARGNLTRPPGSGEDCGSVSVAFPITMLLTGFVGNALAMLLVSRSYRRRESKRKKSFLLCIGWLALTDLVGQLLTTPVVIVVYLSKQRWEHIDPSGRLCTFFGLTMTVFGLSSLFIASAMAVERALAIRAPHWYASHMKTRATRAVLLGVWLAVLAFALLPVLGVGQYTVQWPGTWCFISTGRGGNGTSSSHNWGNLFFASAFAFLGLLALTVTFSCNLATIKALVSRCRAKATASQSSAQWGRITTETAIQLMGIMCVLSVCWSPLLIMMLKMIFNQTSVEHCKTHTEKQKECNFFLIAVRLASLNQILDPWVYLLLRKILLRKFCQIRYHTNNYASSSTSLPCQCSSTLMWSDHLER

Thromboxane A2 receptor = target: T4, Thromboxane A2 receptor (Homo sapiens, UniProt P21731); assay: Displacement of [3H]SQ-29,548 from human Prostanoid TP receptor
T4 sequence (P21731 whole entry): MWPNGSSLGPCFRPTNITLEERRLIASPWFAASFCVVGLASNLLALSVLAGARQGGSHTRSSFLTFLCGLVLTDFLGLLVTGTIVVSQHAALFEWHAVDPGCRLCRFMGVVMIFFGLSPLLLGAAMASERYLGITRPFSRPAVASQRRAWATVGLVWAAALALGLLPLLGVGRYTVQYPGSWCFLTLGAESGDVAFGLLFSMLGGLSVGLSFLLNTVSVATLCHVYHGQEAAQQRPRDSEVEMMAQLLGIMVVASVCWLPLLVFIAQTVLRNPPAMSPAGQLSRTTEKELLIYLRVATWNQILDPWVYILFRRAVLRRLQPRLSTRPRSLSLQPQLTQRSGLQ

[6] = target: Prostaglandin E2 receptor EP4 subtype (Homo sapiens, UniProt P35408); assay: Displacement of [3H]PGE-2 from human Prostanoid EP4 receptor
Prostacyclin receptor = Prostacyclin receptor (Homo sapiens, UniProt P43119); assay: Displacement of [3H]iloprost from human Prostanoid IP receptor
Method in brief: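 Competitive radioligand binding using cloned human IP receptor, measuring displacement of [3H]-iloprost.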

Monkey = assay: Inhibition concentration against ADP-induced platelet aggregation using monkey platelet rich plasma; format: functional; conditions: Cercopithecidae
Method in brief: (§1)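 Functional IP agonism was measured as inhibition of ADP-induced aggregation in platelet-rich plasma from human, rat, dog or monkey. IC50 was taken from the inhibition of aggregation.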

Cell line = assay: Inhibition concentration against ADP-induced platelet aggregation using human platelet rich plasma; format: functional, cell-based; method in brief: as §1
[7] = Maximum concentration in rat after oral administration at 10 mg/kg dose; format: ADME, organism-based; set-up: dose 10 mg/kg, route oral; conditions: in vivo
dog (Canis familiaris) = assay: Area under curve in dog after oral administdogion at 0.32 mg/kg dose; conditions: in vivo
[8] = Area under curve in rat after oral administration at 10 mg/kg dose; format: ADME, organism-based; set-up: dose 10 mg/kg, route oral; conditions: in vivo
[9] = Bioavailability in rat after […] administration at 10 mg/kg dose; format: ADME, organism-based; conditions: in vivo, read-out: Ba
Rattus norvegicus = organism: Rattus norvegicus; assay: Inhibition concentration against ADP-induced platelet aggregation using rat platelet rich plasma; format: functional
Method in brief: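 Aggregation was induced with ADP in rat platelet-rich plasma, and IC50 was taken from inhibition of aggregation. Values are the mean of two or three experiments.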

[10] = Total clearance in rat after intravenous administration at 10 mg/kg dose; format: ADME, organism-based; set-up: dose 10 mg/kg, route intravenous; conditions: in vivo, read-out: CLtot
[11] = Half life in rat after intravenous administration at 10 mg/kg dose; format: ADME, organism-based; set-up: dose 10 mg/kg, route intravenous; conditions: in vivo
[12] = Total clearance in dog after intravenous administration at 0.32 mg/kg dose; format: ADME, organism-based, Canis lupus familiaris; set-up: dose 0.32 mg/kg, route intravenous; conditions: in vivo, read-out: CLtot
Canis familiaris = organism: Canis familiaris; assay: Inhibition concentration against ADP-induced platelet aggregation using dog platelet rich plasma; format: functional; conditions: Canis lupus familiaris; method in brief: as §1

Prostaglandin E2 receptor EP2 subtype, sequence (P43116 whole entry): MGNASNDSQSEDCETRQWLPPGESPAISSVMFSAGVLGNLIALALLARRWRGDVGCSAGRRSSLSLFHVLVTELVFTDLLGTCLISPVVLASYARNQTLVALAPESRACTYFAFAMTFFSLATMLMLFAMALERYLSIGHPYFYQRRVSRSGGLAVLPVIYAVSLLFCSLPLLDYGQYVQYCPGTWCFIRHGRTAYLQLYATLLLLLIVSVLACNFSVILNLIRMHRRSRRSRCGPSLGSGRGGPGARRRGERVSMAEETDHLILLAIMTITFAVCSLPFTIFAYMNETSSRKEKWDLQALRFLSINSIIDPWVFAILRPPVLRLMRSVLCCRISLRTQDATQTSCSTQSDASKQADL
Prostacyclin receptor, sequence (P43119 whole entry): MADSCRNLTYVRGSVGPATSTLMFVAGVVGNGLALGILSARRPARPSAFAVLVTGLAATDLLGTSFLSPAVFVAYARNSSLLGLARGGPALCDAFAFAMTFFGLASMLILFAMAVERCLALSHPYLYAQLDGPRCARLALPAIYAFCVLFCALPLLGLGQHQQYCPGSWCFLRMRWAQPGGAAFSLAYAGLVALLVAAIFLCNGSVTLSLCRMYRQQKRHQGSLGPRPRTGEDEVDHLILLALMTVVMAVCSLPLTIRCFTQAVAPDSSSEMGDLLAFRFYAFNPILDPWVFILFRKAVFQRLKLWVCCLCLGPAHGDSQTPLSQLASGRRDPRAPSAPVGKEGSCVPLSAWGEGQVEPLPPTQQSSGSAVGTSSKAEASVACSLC
Prostaglandin F2-alpha receptor, sequence (P43088 whole entry): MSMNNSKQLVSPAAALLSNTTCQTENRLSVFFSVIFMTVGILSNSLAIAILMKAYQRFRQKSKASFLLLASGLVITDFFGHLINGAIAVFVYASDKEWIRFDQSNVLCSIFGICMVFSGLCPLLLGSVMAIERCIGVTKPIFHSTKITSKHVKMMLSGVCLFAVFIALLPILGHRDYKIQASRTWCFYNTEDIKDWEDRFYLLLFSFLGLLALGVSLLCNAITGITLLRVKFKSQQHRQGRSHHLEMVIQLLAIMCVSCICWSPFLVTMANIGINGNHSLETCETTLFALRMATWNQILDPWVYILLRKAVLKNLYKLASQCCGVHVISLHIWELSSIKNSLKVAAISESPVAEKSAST
Prostaglandin E2 receptor EP4 subtype, sequence (P35408 whole entry): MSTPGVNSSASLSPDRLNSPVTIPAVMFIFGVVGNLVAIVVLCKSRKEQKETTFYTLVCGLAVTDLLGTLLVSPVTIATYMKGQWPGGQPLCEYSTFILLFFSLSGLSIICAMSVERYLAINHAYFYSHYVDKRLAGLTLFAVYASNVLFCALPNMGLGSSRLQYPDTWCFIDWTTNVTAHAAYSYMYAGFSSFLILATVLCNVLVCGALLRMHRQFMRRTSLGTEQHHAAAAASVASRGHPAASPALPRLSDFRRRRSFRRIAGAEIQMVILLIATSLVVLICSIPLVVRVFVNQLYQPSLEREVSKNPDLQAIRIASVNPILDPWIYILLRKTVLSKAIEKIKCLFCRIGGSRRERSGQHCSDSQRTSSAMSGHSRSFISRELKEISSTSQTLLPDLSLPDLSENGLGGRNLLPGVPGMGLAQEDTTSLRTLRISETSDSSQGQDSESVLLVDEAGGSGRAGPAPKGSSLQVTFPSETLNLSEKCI

Ki [1] [nM]	Ki [4] [nM]	Ki [5] [nM]	Ki [6] [nM]	Ki (Prostacyclin receptor) [nM]	IC50 (Cell line) [nM]	IC50 (Rattus norvegicus) [nM]	SMILES	further results
> 1000	> 1000	6800					O=C(O)COc1cccc(C[C@@H]2CCCC=C2c2nc(-c3ccccc3)c(-c3ccccc3)o2)c1	Ki [2]: > 1000 nM; Ki [3]: > 1000 nM; Ki (Thromboxane A2 receptor): > 1000 nM
> 1000	> 1000	> 10000	> 10000	12			O=C(O)COc1cccc2c1CCC[C@H]2N1CCC[C@@H]1c1nc(-c2ccccc2)c(-c2ccccc2)o1	Ki [2]: > 1000 nM; Ki [3]: > 1000 nM; Ki (Thromboxane A2 receptor): > 1000 nM
> 10000	9600	8200	> 10000	8.9	18	1400	O=C(O)COc1cccc2c1CC[C@](O)(COC(=O)N(c1ccccc1)c1ccccc1)C2	IC50 (Monkey): 13 nM; Cmax [7]: 342 ng/mL; AUC (dog (Canis familiaris)): 2200 ng·h/mL; AUC [8]: 1590 ng·h/mL; Ki [2]: 2300 nM; bioavailability [9]: 38%; clearance [10]: 38 mL/min/kg; Ki [3]: > 10000 nM; half-life [11]: 1.81 h; clearance [12]: 2.31 mL/min/kg; IC50 (Canis familiaris): 480 nM; Ki (Thromboxane A2 receptor): > 10000 nM
					91	> 10000	O=C(O)COc1cccc2c1CCC(COC(=O)N(c1ccccc1)c1ccccc1)=C2	
> 1000	> 1000	1900	> 10000	140	53	> 10000	O=C(O)COc1cccc2c1CCC(COC(=O)N(c1ccccc1)c1ccccc1)C2 (stereo not given)	
					3200	> 10000	O=C(O)COc1cccc2c1CC[C@H](COC(=O)N(c1ccccc1)c1ccccc1)[C@H]2O	
					1300	> 10000	O=C(O)COc1cccc2c1CC[C@](O)(COC(=O)N(c1ccccc1)c1ccccc1)[C@H]2O	
					270	> 10000	O=C(O)COc1cccc2c1CC[C@@](O)(COC(=O)N(c1ccccc1)c1ccccc1)C2	
> 1000	> 1000	> 10000	> 10000	110	5.8	7400	O=C(O)COc1cccc2c1CC[C@](O)(COC(=O)N(c1ccccc1)c1ccccc1)C2O (single isomer, unassigned)	
					170	> 10000	O=C(O)COc1cccc2c1CC[C@H](COC(=O)N(c1ccccc1)c1ccccc1)C2O (single isomer, unassigned)	
					150	5600	CCC/C(CC1CCc2c(cccc2OCC(=O)O)C1)=N\OC(c1ccccc1)c1ccccc1 (stereo not given) [AP-227]	
					2.5		CC#CCC(C)[C@H](O)/C=C/[C@@H]1[C@H]2C/C(=C/CCCC(=O)O)C[C@H]2C[C@H]1O (stereo not given in full) [ILOPROST]	
